Assay results as given in ChEMBL document CHEMBL2040844, “Anthranilic acid-based diamides derivatives incorporating aryl-isoxazoline pharmacophore as potential anticancer agents: design, synthesis and biological evaluation” (Eur J Med Chem, 2012).

Key:
[1] = system: SGC-7901; assay: Cytotoxicity against human SGC7901 cells after 72 hrs by MTT assay; format: functional, cell-based; settings: SGC-7901, 72 h
In short: (§1)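 MTT assay. Cells were seeded at 2 × 10⁴ per well, grown to subconfluence, then exposed to serial dilutions of compound in test medium for 72 h at 37 °C in humidified 5% CO₂. MTT was added for 4 h, formazan was dissolved in DMSO, and absorbance was read at 570 nm. IC50 values were derived from dose-response. Triplicate wells, three independent experiments; 5-FU served as positive control.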

[2] = system: MCF7; assay: Growth inhibition of human MCF7 cells at 40 ug/ml after 72 hrs by MTT assay; format: functional; settings: MCF7, 72 h, read-out: GI
In short: (§2)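 Single-concentration screen at 40 µg/mL, reported as % cell growth inhibition. Cells were seeded at 2 × 10⁴ per well, grown to subconfluence, then treated for 72 h at 37 °C in humidified 5% CO₂. MTT was added for 4 h, formazan was dissolved in DMSO, and absorbance was read at 570 nm. Triplicate wells, three independent experiments; 5-FU served as positive control.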

[3] = system: MCF7; assay: Cytotoxicity against human MCF7 cells after 72 hrs by MTT assay; format: functional, cell-based; settings: MCF7, 72 h; in short: as §1
[4] = system: SGC-7901; assay: Growth inhibition of human SGC7901 cells at 40 ug/ml after 72 hrs by MTT assay; format: functional; settings: SGC-7901, 72 h, read-out: GI; in short: as §2
[5] = system: HepG2; assay: Growth inhibition of human HepG2 cells at 40 ug/ml after 72 hrs by MTT assay; format: functional; settings: HepG2, 72 h, read-out: GI; in short: as §2
[6] = system: NCI-H460; assay: Cytotoxicity against human NCI-H460 cells after 72 hrs by MTT assay; format: functional, cell-based; settings: NCI-H460, 72 h; in short: as §1
[7] = system: BGC-823; assay: Cytotoxicity against human BGC823 cells after 72 hrs by MTT assay; format: functional, cell-based; settings: for IC50: BGC-823, 72 h; in short: as §1
[8] = system: NCI-H460; assay: Growth inhibition of human NCI-H460 cells at 40 ug/ml after 72 hrs by MTT assay; format: functional; settings: NCI-H460, 72 h, read-out: GI; in short: as §2
[9] = system: BGC-823; assay: Growth inhibition of human BGC823 cells at 40 ug/ml after 72 hrs by MTT assay; format: functional; settings: BGC-823, 72 h, read-out: GI; in short: as §2
[10] = system: HepG2; assay: Cytotoxicity against human HepG2 cells after 72 hrs by MTT assay; format: functional, cell-based; settings: for IC50: HepG2, 72 h; in short: as §1

| SMILES | IC50 [1] [µM] | inhibition of growth at 40 µg/mL [2] [%] | IC50 [3] [µM] | inhibition of growth at 40 µg/mL [4] [%] | inhibition of growth at 40 µg/mL [5] [%] | IC50 [6] [µM] | IC50 [7] [µM] | inhibition of growth at 40 µg/mL [8] [%] | inhibition of growth at 40 µg/mL [9] [%] | IC50 [10] [µM] | Activity [7] | Activity [10] |
| --- | --- | --- | --- | --- | --- | --- | --- | --- | --- | --- | --- | --- |
| CNC(=O)c1cc(Cl)cc(C)c1NC(=O)C1CC(c2ccc(F)cc2)=NO1 (configuration not stated) | > 100 | 40.8 | > 100 | 12.8 | 26.7 | 50.3 | > 100 | 42.9 | 14.6 | > 100 |  |  |
| COc1cc(C2=NOC(C(=O)Nc3c(C)cc(Cl)cc3C(=O)NC(C)C)C2)cc(OC)c1OC (configuration not stated) |  | 9.1 |  | 0 | 12.9 |  |  | 0.5 | 11.7 |  |  |  |
| CC(C)NC(=O)c1ccccc1NC(=O)C1CC(c2ccc(Cl)cc2)=NO1 (configuration not stated) |  | 0 |  | 13.6 | 5.5 |  |  | 0 | 14.6 |  |  |  |
| CCN(CC)C(=O)c1cc(Cl)cc(C)c1NC(=O)C1CC(c2ccc(Cl)cc2)=NO1 (configuration not stated) | 37.4 | 62.1 | 34.5 | 76.3 | 59.2 | 37.5 | 36.5 | 63.5 | 59.6 | 37.7 | Dose-dependent effect | Dose-dependent effect |
| CCCNC(=O)c1cc(Cl)cc(C)c1NC(=O)C1CC(c2ccc(F)cc2)=NO1 (configuration not stated) | > 100 | 33 | > 100 | 30.5 | 29.1 | > 100 | > 100 | 20 | 23.5 | > 100 |  |  |
| CNC(=O)c1ccccc1NC(=O)C1CC(c2ccc(Cl)cc2)=NO1 (configuration not stated) |  | 16.5 |  | 7.8 | 50.6 |  |  | 5.7 | 13.3 |  |  |  |
| Cc1cc(Cl)cc(C(=O)NC(C)C)c1NC(=O)C1CC(c2ccc(F)cc2)=NO1 (configuration not stated) |  | 4.8 |  | 17.2 | 13.6 |  |  | 0 | 0 |  |  |  |
| CNC(=O)c1ccccc1NC(=O)C1CC(c2cc(OC)c(OC)c(OC)c2)=NO1 (configuration not stated) |  | 9.1 |  | 12 | 31.4 |  |  | 0 | 20.8 |  |  |  |
| CNC(=O)c1cc(Cl)cc(C)c1NC(=O)C1CC(c2ccc(Cl)cc2)=NO1 (configuration not stated) | > 100 | 22.6 | > 100 | 24.6 | 18.7 | > 100 | > 100 | 0 | 13.2 | > 100 |  |  |
| CC(C)NC(=O)c1ccccc1NC(=O)C1CC(c2ccc(F)cc2)=NO1 (configuration not stated) |  | 0 |  | 10.3 | 0 |  |  | 0 | 21.5 |  |  |  |
| Cc1cc(Cl)cc2c(=O)oc(C3CC(c4ccc(F)cc4)=NO3)nc12 (configuration not stated) | 53.4 | 54.7 | 51.9 | 42.7 | 38.9 | 35.8 | 34.9 | 64.6 | 72.1 | 53.4 |  |  |
| CCN(CC)C(=O)c1cc(Cl)cc(C)c1NC(=O)C1CC(c2cc(OC)c(OC)c(OC)c2)=NO1 (configuration not stated) |  | 23.5 |  | 28.3 | 28.6 |  |  | 0 | 27.8 |  |  |  |
| CCCNC(=O)c1cc(Cl)cc(C)c1NC(=O)C1CC(c2ccc(Cl)cc2)=NO1 (configuration not stated) |  | 22.2 |  | 14.7 | 16.7 |  |  | 13.6 | 24.5 |  |  |  |
